Measurements from ChEMBL document CHEMBL2040804, “A SAR study on a series of synthetic lipophilic chalcones as inhibitor of transcription factor NF-κB” (Eur J Med Chem, 2012).

Assays:
Assay type in all cases: cell-based
RAW264.7 [1] = test: Inhibition of LPS-induced NF-kappaB activation in mouse RAW264.7 cells transfected with IKKbeta-pSV-b-galactosidase control vector at 30 uM after 20 hrs by secretory alkaline phosphatase assay
Outline: (§1)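 RAW 264.7 cells stably carrying a pNF-κB-SEAP-NPT reporter were transfected by lipofectamine with a constitutively active IKKβ vector plus pSV-β-galactosidase control vector. Cells were treated with samples for 20 h. Culture medium aliquots were heated at 65 °C for 5 min and reacted with 4-methylumbelliferyl phosphate in the dark. SEAP fluorescence was read at ex 360/em 449 nm and normalized to β-galactosidase activity.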

[2] = Inhibition of LPS-induced NF-kappaB activation in mouse RAW264.7 cells transfected with IKKbeta-pSV-b-galactosidase control vector after 20 hrs by secretory alkaline phosphatase assay; outline: as §1
RAW264.7 [3] = test: Cytotoxicity against mouse RAW264.7 cells by MTT assay

Row | SMILES | IC50 [2] [µM] | inhibition (RAW264.7 [1]) [%] | IC50 (RAW264.7 [3]) [µM]
1 | CCCCCCCCCCCCOc1cccc(O)c1C(=O)CCc1ccc(O)cc1 | > 30 | 52 | > 30
2 | CCCCCCCCCCOc1cccc(O)c1C(=O)/C=C/c1ccc(OC)cc1 | > 30 | 18 | > 30
3 | CCCCCCCCCCCCOc1cccc(O)c1C(O)CCc1ccc(O)cc1 (configuration not stated) | > 30 | 80 | > 30
4 | CCCCCCCCCCCCCCOc1cccc(O)c1C(=O)/C=C/c1ccc(O)cc1 | 4.2 | 100 | > 30
5 | CCCCCCCCCCOc1cccc(O)c1C(=O)/C=C/c1ccccc1O | > 30 | 45 | > 30
6 | O=C(/C=C/c1ccc(O)cc1)c1c(O)cccc1OCc1ccccc1 | > 30 | 28 | > 30
7 | O=C(/C=C/c1ccc(O)cc1)c1c(O)cccc1OCC1CCCCC1 | > 30 | 60 | > 30
8 | CCCCCCOc1cccc(O)c1C(=O)/C=C/c1ccc(O)cc1 | > 30 | 15 | > 30
9 | CCCCCCCCCCOc1cccc(O)c1C(=O)/C=C/c1ccc(O)c(Cl)c1 | 9.6 | 100 | > 30
10 | CCCCCCCCCCOc1cccc(O)c1C(=O)/C=C/c1cccc(O)c1 | > 30 | 22 | > 30
11 | CCCCCCCCCCOc1cccc(O)c1C(=O)/C=C/c1ccc(C)cc1 | > 30 | 8 | > 30
12 | CCCCCCCCCCCCCCCCOc1cccc(O)c1C(=O)/C=C/c1ccc(O)cc1 | > 30 | 42 | > 30
13 | CC(C)CCOc1cccc(O)c1C(=O)/C=C/c1ccc(O)cc1 | 10 | 100 | > 30

Further lines, with some results ahead:

Row | IC50 [2] [µM] | SMILES | inhibition (RAW264.7 [1]) [%] | IC50 (RAW264.7 [3]) [µM]
14 | 5 | CCCCCCCCOc1cccc(O)c1C(=O)/C=C/c1ccc(O)cc1 | 100 | > 30
15 | 2.7 | CCCCCCCCCCOc1cccc(O)c1C(=O)/C=C/c1ccc(O)cc1 | 100 | > 30
16 | 9.6 | CCCCCCCCC(CCCCCC)CCOc1cccc(O)c1C(=O)/C=C/c1ccc(O)cc1 (configuration not stated) | 100 | > 30
17 | 9.4 | CCCCCCCCCCCCOc1cccc(O)c1C(=O)/C=C/c1ccc(O)cc1 | 100 | > 30
18 | > 30 | CCCCCCOc1cccc(O)c1C(=O)/C=C/c1ccc(OCCCCC)cc1 | 17 | > 30
19 | > 30 | CCCCCCCCCCCCCCCCCCOc1cccc(O)c1C(=O)/C=C/c1ccc(O)cc1 | 22 | > 30
20 | > 30 | CCCCCCCCCCOc1cccc(O)c1C(=O)/C=C/c1ccc(Cl)c(Cl)c1 | 26 | > 30
21 | > 30 | CCCCCCCCCCCCCCOc1cccc(O)c1C(=O)/C=C/c1ccc(OCCCCCCCCCCCCC)cc1 | 10 | > 30
22 | 29 | CCCCCCCCCCCCCCOc1ccc(C(=O)/C=C/c2ccc(O)cc2)c(O)c1 | 50 | > 30
23 | > 30 | CCCCC/C=C\CCCCOc1cccc(O)c1C(=O)/C=C/c1ccc(O)cc1 | 8 | > 30
24 | > 30 | CCCCCCCCCCOc1cccc(O)c1C(=O)/C=C/c1cc(OC)c(O)c(OC)c1 | 53 | > 30
